Consider eleven molecules from ChEMBL document CHEMBL1123461, “Studies on 1,2,3-triazoles. 13. (Piperazinylalkoxy) [1]benzopyrano[2,3-d]-1,2,3-triazol-9(1H)-ones with combined H1-antihistamine and mast cell stabilizing properties” (J Med Chem, 1986).

Active and inactive are the calls of the source. No cut-off for these calls is given here.

Test [1] concerns the target T1, Histamine H1 receptor (Cavia porcellus, UniProt P31389). The experiment in a line: Compound was tested for H1-antihistamine activity in guinea pig ileum. The class given is functional, tissue-based. Particulars: read-out: pA2 (converted). The gist of the method: (§1)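 Isolated guinea pig ileum under ca. 1 g tension in Tyrode solution, with isotonic recording of histamine contractions. Method A: repeat histamine dose-response curves at increasing antagonist concentrations, then Schild plot of log(DR−1) vs −log molar concentration; pA2 is the abscissa intercept. Method B: 10-min antagonist exposure, then double histamine dose (~50% maximal single dose), three antagonist doses each tested three times.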

The species entered for test [2] is Rattus norvegicus. The experiment in a line: Compound was tested for the inhibition of release of extravasation in rat passive peritoneal anaphylaxis. Format: functional, organism-based. The gist of the method: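 Rats passively sensitized i.p. with 2 mL 1:5 rat antiserum. Two hours later, i.v. Pontamine Sky Blue, then i.p. challenge with 5 mL Tyrode containing 0.4 mg/mL ovalbumin and heparin. Compound given i.p. in 1 mL saline 30 s before antigen; dose expressed as concentration in 6 mL injected. Peritoneal fluid collected at 5 min; dye read at OD 625 nm. 5–7 rats/dose; ED50 from log-dose regression.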

The species named for test [3] is Rattus norvegicus. The experiment in a line: Compound was tested for the inhibition of release of histamine in rat passive peritoneal anaphylaxis. Format: functional, organism-based. The gist of the method: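 Rat passive peritoneal anaphylaxis: antiserum i.p. sensitization for 2 h, then i.p. ovalbumin challenge (0.4 mg/mL in 5 mL Tyrode). Compound given i.p. in saline 30 s before antigen; dose expressed as concentration in 6 mL fluid. Peritoneal fluid taken at 5 min, supernatant TCA-treated, histamine measured spectrofluorimetrically. 5–7 rats/dose; % inhibition vs positive controls; ED50 from log-dose regression.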

In test [4] the target is Histamine H1 receptor (Cavia porcellus) (UniProt P31389). The test is described as follows: Compound was tested for H1-antihistamine activity in guinea pig ileum; IA = Inactive. The class given is functional, tissue-based. The gist of the method:
as §1

Test [5] concerns the target T1, Histamine H1 receptor. The test is described as follows: H1-antihistamine activity in guinea pig ileum. The note with it: read-out: pA2 (converted). Format: functional, tissue-based. Put shortly: as §1

T1 sequence (P31389 whole entry): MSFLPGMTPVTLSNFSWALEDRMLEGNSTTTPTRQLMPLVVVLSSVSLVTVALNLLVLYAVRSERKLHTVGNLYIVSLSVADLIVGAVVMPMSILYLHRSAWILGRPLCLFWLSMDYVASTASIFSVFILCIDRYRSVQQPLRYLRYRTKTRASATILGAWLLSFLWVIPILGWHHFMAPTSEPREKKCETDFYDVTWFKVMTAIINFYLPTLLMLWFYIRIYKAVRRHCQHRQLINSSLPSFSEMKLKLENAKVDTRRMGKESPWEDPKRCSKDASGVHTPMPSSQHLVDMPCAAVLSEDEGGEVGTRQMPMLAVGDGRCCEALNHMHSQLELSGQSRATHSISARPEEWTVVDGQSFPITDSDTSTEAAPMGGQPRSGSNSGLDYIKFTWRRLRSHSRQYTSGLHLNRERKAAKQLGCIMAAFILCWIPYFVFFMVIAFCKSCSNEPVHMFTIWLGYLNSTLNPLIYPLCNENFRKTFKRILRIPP
Chain of Histamine H1 receptor (Cavia porcellus) (P31389 whole entry): as above

Take `Cc1ccc(CN2CCN(CCCOc3ccc4c(O)c5nnnc-5oc4c3C)CC2)cc1`: the Kb on Histamine H1 receptor [1] was 15.8 nM. Besides, the IC50 in the test listed under Rattus norvegicus [2] is above 20000 nM; in the test listed under Rattus norvegicus [3] it was 890 nM.
As to `COc1ccc(CN(CCN(C)C)c2ccccn2)cc1` [PYRILAMINE], in the test listed under Rattus norvegicus [3], the IC50 is above 200000 nM.
Consider `O=C(O)c1cc(=O)c2c(OCC(O)COc3cccc4oc(C(=O)O)cc(=O)c34)cccc2o1`, for which the pA2 result in test [4] was “inactive”.
On to `Cc1c(OCCCN2CCN(Cc3ccc(Cl)cc3)CC2)ccc2c(O)c3nnnc-3oc12`, for which, on Histamine H1 receptor [5], the Kb was 1.58 nM. The IC50 in the test filed under Rattus norvegicus [2] is 55000 nM; in the test filed under Rattus norvegicus [3], 840 nM.
In the test filed under Rattus norvegicus [3], `CN1CCC(=C2c3ccccc3CC(=O)c3sccc32)CC1` [KETOTIFEN] displayed an IC50 above 200000 nM.
`COc1ccc(CN2CCN(CCCOc3ccc4c(O)c5nnnc-5oc4c3C)CC2)cc1`: the Kb on Histamine H1 receptor [1] is 63.1 nM.
Consider `Cc1c(OCCCN2CCN(Cc3ccccc3Cl)CC2)ccc2c(O)c3nnnc-3oc12`, for which the Kb at Histamine H1 receptor [5] is 3.98 nM. Further, the results for the IC50 in the test listed under Rattus norvegicus [2] and in the test listed under Rattus norvegicus [3] were 10000 nM and 2300 nM, respectively.
On the same counts, the results for `Oc1c2nnnc-2oc2cc(OCCCN3CCN(Cc4ccc(Cl)cc4)CC3)ccc12` are 0.794 nM, 31000 nM and 5400 nM.
On the same counts, the results for `Cc1c(OCCCN2CCN(Cc3cccc(Cl)c3)CC2)ccc2c(O)c3nnnc-3oc12` are 3.98 nM, above 20000 nM and 1000 nM.
For `Cc1c(OCCCN(C)CCN(C)Cc2ccc(Cl)cc2)ccc2c(O)c3nnnc-3oc12`, the Kb on Histamine H1 receptor [1] is 79.4 nM.
Turning to `Cc1c(OCCCN2CCN(Cc3ccccn3)CC2)ccc2c(O)c3nnnc-3oc12`, at Histamine H1 receptor [5], the Kb is 15.8 nM. Also, the IC50 is above 20000 nM in the test listed under Rattus norvegicus [2] and 100 nM in the test listed under Rattus norvegicus [3].
